A3G deaminase: blocks human APOBEC3G single-stranded DNA deamination; 330,000 compounds, 0.28% hits; recombinant A3G, ssDNA deamination FAM/TAMRA fluorescence; AID 493012; inhibition, % at 20 µM; Q9HC16;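 active means inhibition of at least 40% at 20 µM, with no more than 30% in the related APOBEC3A deaminase screen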;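 further: plate controls were DMSO wells with A3G for no effect and wells lacking A3G enzyme for full effect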
UCH37 inh: inhibitors of human deubiquitinating enzyme UCH37; Q9Y5K5; inhibition, % (no concentration beside the values); AID 588478; purified proteasome/UCH37, Ub-AMC cleavage fluorescence; 330,000 compounds, 0.33% hits;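 active means mean inhibition over replicate wells above about 20%, limit read from the data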;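 further: 0% = compound-free wells with enzyme and 100% = wells lacking proteasome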
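system = Proteasome-associated human UCH37 deubiquitinase | amount = 0.15 nM proteasome as dispensed | medium = pH 7.4 Tris-HCl (50 mM) with ovalbumin, ATP-MgCl2, DTT | incubation = 30 min preincubation with enzyme, 25 min cleavage at room temperature | detection = AMC fluorescence 355/460 nm | read-out basis = percent inhibition | controls = no-proteasome and no-compound wells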
Arrestin-AP2 inh: inhibitors of human beta-arrestin and AP2 interaction; FITC-arrestin peptide / GST-AP2 beads, flow cytometry; AP2 beta2 appendage carries R879A mutation; inhibition, % at 10 µM; 340,000 compounds, 0.31% hits;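 active means inhibition above a set limit, near 3 SD of compounds lacking own fluorescence, cut at about 54% in these data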;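 further: plate controls were DMSO wells for no effect and 5 µM unlabelled arrestin peptide for full effect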
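test system = AP2 appendage R879A on GSH beads | buffer or medium = PBS plus Tween 20 (0.05%) and BSA (0.1%) | incubation = 12 min plus 1 h, RT | detection = bead flow cytometry, FITC channel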
PolyA inhibitor: blocks polyadenylation in yeast reporter cells; S. cerevisiae SKY197-pL101 polyadenylation reporter, beta-gal luminescence; efflux-impaired pdr1/pdr3 knockout yeast; score 100 = 6 SD above DMSO; activity score, % at 12 µM; 300,000 compounds, 0.02% hits;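 active means lowest replicate activity score at least 50, where 100 means six control SD above control mean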;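 further: yeast exposed to compound for 9 h at 30 °C; higher score means more reporter readthrough which indicates perturbed polyadenylation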
AHR act: activators of human aryl hydrocarbon receptor; AHR-responsive luciferase reporter cells, luminescence; activation, % at 5 µM; 320,000 compounds, 2.5% hits; AID 2796; in the data active means activation above about 47%;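 further: 0% = vehicle wells and 100% = reference agonist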
A3A deaminase: inhibitors of human APOBEC3A DNA deaminase; P31941; recombinant A3A, FAM/TAMRA ssDNA deamination fluorescence; inhibition, % at 20 µM; 330,000 compounds, 0.41% hits; AID 493011;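 active means at least 40% inhibition at 20 µM here, with at most 30% in a related deaminase screen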;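 further: plate controls were A3A with DMSO for no effect and wells lacking A3A enzyme for full effect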
AHR act cf: human AHR activation, confirmation. shares compounds with AHR act. human cells, AHR-responsive luciferase reporter, luminescence. activation, % at 9 µM. 2,300 compounds, 87% hits. AID 2845; in the data active means activation above about 49%;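 further: HepG2 hepatoma cells carrying a DRE-driven firefly luciferase reporter; 0% = vehicle wells and 100% = reference agonist wells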
PXR act counter: PXR activation, counter-screen for AHR activators | shares compounds with AHR act | cell-based PXR reporter, luciferase luminescence | activation, % at 11.6 µM | 2,300 compounds, 88% hits | AID 434939; in the data active means activation above about 11%;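 further: human hepatoma DPX-2 cells expressing full-length human PXR; 0% = DMSO and 100% = reference agonist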
Starred values were filed as active, the others as inactive; i = inactive; nt = no result given. Compounds with a hit are over-represented: about 3.4% of the library has one in this group of screens.

SMILES	A3G deaminase	UCH37 inh	Arrestin-AP2 inh	PolyA inhibitor	AHR act	A3A deaminase	AHR act cf	PXR act counter
O=[N+]([O-])c1ccc(CSc2nc3ncc(Br)cc3[nH]2)cc1	5	0	17	6	9	2	nt	nt
CN(C(=S)NC(=O)c1ccc(Cl)cc1)C1CCCCC1	17	-1	-7	4	91*	-2	113*	94*
COc1cc(Cl)ccc1OCc1cc(C(=O)NCc2cc(C(C)C)no2)no1	-3	1	1	12	115*	2	105*	45*
Cc1cc(C)n2nc(CCCCc3nc4nc(C)cc(C)n4n3)nc2n1	-6	2	nt	1	1	-2	nt	nt
C=CCn1c(O)c(N=NC(=S)Nc2ccccc2F)c2ccccc21	-6	4	16	-12	137*	-8	83*	79*
O=C(C[n+]1cc2ccccc2c2ccccc21)c1ccccc1	6	-17	8	9	87*	5	93*	55*
c1ccc(-c2ccccc2-c2nc(-c3cccnc3)no2)cc1	-4	1	18	-41	8	-1	nt	nt
O=C(NC1CCCC1)c1cc2c(ccc3ccccc32)o1	4	-30	-6	6	112*	2	66*	nt
Cc1[nH]c2ccccc2c1C(=O)CNc1nccs1	9	6	-5	3	83*	14	34	26*
CCOc1ccc(NC(=O)c2cnc3scc(C)n3c2=O)cc1	2	-67	2	0	90*	3	129*	22*
C/C(=N\NC(=S)NC(C)C)c1ccc(-n2ccnc2)cc1	8	nt	-6	15	122*	-8	77*	14*
COc1ccc(-c2sc3cc4c(cc3c2C#Cc2ccc(N)cc2)OCO4)cc1	-6	-52	20	nt	31	-2	nt	nt
CC1CCCC(=NNS(=O)(=O)c2ccccc2)C1 (stereo not drawn)	nt	3	nt	nt	nt	nt	nt	nt
CCOC(=O)c1c2ccc(OCC(=O)N/N=C/c3ccc(C)cc3)cc2n2ccccc12	-3	nt	-2	-6	24	2	nt	nt
CCc1nc2ccccc2c(C(=O)OCc2nc3ccccc3c(=O)[nH]2)c1C	-5	-1	8	nt	118*	0	86*	54*
CC(=NNC(=S)Nc1cccc(C)c1)c1ccco1	nt	6	nt	nt	nt	nt	nt	nt
COc1ccccc1C(=O)NN=C(C)CC(=O)Nc1ccc2c(c1)OCCO2	nt	2	nt	nt	nt	nt	nt	nt
COc1cc(C=NOCC(=O)NC2CCCCC2C)ccc1OCc1ccc(Cl)cc1 (stereo not drawn)	nt	5	nt	nt	nt	nt	nt	nt
C=C1C(=O)O[C@@H]2C[C@@H](C)[C@@H]3C=CC(=O)[C@@]3(C)[C@@H](OC(C)=O)[C@H]12	-5	1	nt	6	81*	4	-14	283*
COc1ccc(CCCc2nnc(SCC(=O)Nc3cc(C)ccc3C)o2)cc1	-2	2	-5	-1	1	0	nt	nt
O=[N+]([O-])c1ccc(N/N=C\c2ccccc2OCc2ccccc2)cc1	-9	nt	-4	-21	85*	-7	62*	46*
Cc1cc(C)nc(N/N=C/c2cccc3ccccc23)n1	0	nt	7	-4	89*	1	32	34*
COC(=O)c1ccc2[nH]c(C3(O)CCCCC3)c(C)c2c1	-4	-1	-4	nt	0	0	nt	nt
Cc1c(NS(=O)(=O)c2cc(C(=O)NCc3ccco3)cc(Cl)c2Cl)c(=O)n(-c2ccccc2)n1C	14	4	2	12	97*	4	102*	201*
C/C(=N\NC(=O)CSc1nc(C)cc(C)n1)c1cccs1	-4	nt	10	-1	110*	-1	98*	50*
Cc1ccccc1-c1nc2cc(N)ccc2o1	-8	-91	9	-16	4	-6	nt	nt
CN(C)CCNC(=O)c1cc2c(s1)-c1ccccc1OC2	0	i	9	26	5	3	nt	nt
Cn1c(SCC(=O)NCc2ccccc2)nc2c([nH]c3ccccc32)c1=O	-2	2	nt	13	84*	2	97*	126*
Cc1ccccc1C(=O)Nc1ccc(C(=O)NN=Cc2ccncc2)cc1	nt	0	nt	nt	nt	nt	nt	nt
